An excerpt weighted towards active compounds, which were near 2.9% of everything screened.
Calb FLC: C. albicans growth modulation with fluconazole | hit rate 0.57% among 300,000 | AID 1979 | C. albicans CaCi-2 (fluconazole-resistant clinical isolate) + fluconazole, Alamar Blue growth, 48 h | growth inhibition, % (no concentration beside the values);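 active = growth inhibition above about 58% in most replicates, limit read from the data, passing the limit was not always enough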;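 also: all wells also contain fluconazole at 8 µg/ml as a sub-toxic cotreatment; 0% = median of DMSO wells and 100% = median of geldanamycin control wells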
Efflux pump mplx: antifungal efflux pump inhibition, Nile Red retention | S. cerevisiae Candida pump triplex | inhibition, % at 10 µM | hit rate 0.44% among 330,000;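 active = plate passing quality check with inhibition over a set limit, or well fluorescence over plate mean plus 4 SD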;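 also: Nile Red retained in pooled yeast measured as flow cytometry median fluorescence; 0% = buffer negative control and 100% = Enniatin B positive control; higher means more Nile Red kept so more efflux inhibition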
GalR3 antagonist: antagonists of human GalR3; inhibition, % at 3 µM; HEK293 GalR3-CNG cAMP membrane potential fluorescence; galR3 body fused to GalR1 C-terminus; hit rate 0.44% among 360,000; O60755;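 active = inhibition above the screen-wide average plus 3 SD, cut at about 13% in these data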;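 also: forskolin and galanin both at EC90 stimulate the cells; cAMP rise reported by CNG channel membrane potential dye signal; 0% = forskolin plus galanin with DMSO and 100% = forskolin alone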
Target sequence (O60755 1-299 limits assumed): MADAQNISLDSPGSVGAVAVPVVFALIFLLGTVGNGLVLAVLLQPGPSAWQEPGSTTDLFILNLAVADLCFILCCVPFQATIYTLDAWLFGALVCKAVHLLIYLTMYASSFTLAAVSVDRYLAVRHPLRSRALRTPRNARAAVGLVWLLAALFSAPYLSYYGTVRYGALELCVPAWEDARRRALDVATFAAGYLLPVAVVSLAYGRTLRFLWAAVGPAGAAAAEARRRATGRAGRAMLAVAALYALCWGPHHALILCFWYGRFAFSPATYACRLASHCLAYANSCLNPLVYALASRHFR
TAG inh: inhibitors of triacylglycerol accumulation; inhibition, % at 12.5 µM; hit rate 0.66% among 230,000; H9c2 cells, Nile Red lipid (TAG) fluorescence; cells loaded with 200 µM oleic acid;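 active = pattern-corrected inhibition of lipid staining of at least 50% with the nuclear-stain viability signal not falling by more than 50%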;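 also: 0% = DMSO wells and 100% = triacsin C control wells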
MC4R antag cAMP: blocks human MC4R cAMP signaling. P32245. MC4R-expressing cells, MTII-stimulated cAMP, LANCE TR-FRET. inhibition, % at 6.5 µM. hit rate 0.48% among 360,000. AID 540295;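 active = inhibition above its plate's cutoff, the mean of tested wells on that plate plus 3 SD, cut at about 29% in these data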;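 also: 0% = Melanotan II alone and 100% = Melanotan II plus saturating MCL0020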
Target sequence (P32245 whole entry, looked up): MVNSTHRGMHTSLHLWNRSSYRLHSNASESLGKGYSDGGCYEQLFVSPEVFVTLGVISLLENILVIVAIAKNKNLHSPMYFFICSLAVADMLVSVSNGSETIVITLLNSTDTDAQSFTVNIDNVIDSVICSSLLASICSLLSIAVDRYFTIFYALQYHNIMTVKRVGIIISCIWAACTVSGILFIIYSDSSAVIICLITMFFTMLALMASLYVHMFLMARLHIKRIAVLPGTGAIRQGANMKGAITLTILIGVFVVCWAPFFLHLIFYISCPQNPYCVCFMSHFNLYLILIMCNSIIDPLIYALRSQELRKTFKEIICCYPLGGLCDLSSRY
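Material: U2OS-MC4R stable cell line | Reagent: Melanotan II challenge after compound preincubation | Doses: One concentration, 6.5 µM nominal | Incubation: 30-min compound preincubation, 1-h Melanotan II challenge, 1-h detection, room temperature | Signal: TR-FRET cAMP assay | Replicates: One well per compound, no replicates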
MC4R ag barr: agonists of human melanocortin 4 receptor (MC4R) beta-arrestin; U2OS MC4R beta-arrestin complementation, luminescence; percent of melanotan II response, DMSO zero; activation, % at 8.9 µM; hit rate 0.98% among 360,000; AID 540308;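 active = activation above a per-plate cutoff, the mean activation of sample wells on that plate plus 3 SD, cut at about 8% in these data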
MC4R barr ag: human MC4R beta-arrestin agonism confirmation; shares compounds with MC4R ag barr; U2OS MC4R beta-arrestin recruitment, luminescence; scaled DMSO 0%, Melanotan II 100%; activation, % at 8.9 µM; hit rate 31% among 2,400;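 active = mean activation across replicates above the hit cutoff set in the earlier primary screen, cut at about 8% in these data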
MOR DOR agonist: counter-screen for MC4R agonists: agonists of mu-delta opioid heterodimer; shares compounds with MC4R ag barr; U2OS PathHunter beta-arrestin, beta-gal luminescence; percent of deltorphin B response, DMSO zero; activation, % at 9.2 µM; hit rate 5.8% among 2,400; AID 602194;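 active = mean activation across replicates exceeds the hit threshold derived in the earlier primary screen, cut at about 18% in these data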;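 also: 100% = deltorphin B at 0.9 µM final and 0% = DMSO alone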
TAG conf: confirmation of triacylglycerol accumulation inhibitors; inhibition, % at 12.5 µM; H9c2 lipid accumulation, Nile Red fluorescence; cells loaded with 200 µM oleic acid; hit rate 71% among 990; AID 651629; shares compounds with TAG inh;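 active = mean inhibition across replicates of 40% or more; inactive = mean inhibition below 40%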;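 also: plate controls were DMSO only wells for no effect and Triacsin C treated wells for full effect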
GalR3 conf: GalR3 (human) antagonism, confirmation; shares compounds with GalR3 antagonist; HEK293 GalR3 CNG cAMP biosensor, membrane potential fluorescence; galR3 fused to GalR1 carboxy tail; challenged with forskolin and galanin at EC90; inhibition, % at 3 µM; hit rate 59% among 1,600; AID 652245;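 active = inhibition above the primary screen's cutoff, the mean inhibition of all screened compounds plus 3 SD, cut at about 13% in these data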;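 also: 0% = forskolin plus galanin and 100% = forskolin alone with DMSO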
HEK-CNG parental: acts as nonspecific agonist in parental HEK-CNG cells; shares compounds with GalR3 antagonist; HEK293-CNG parental cells, cAMP membrane potential fluorescence; normalised: DMSO wells 0%, forskolin wells 100%; activation, % at 3 µM; hit rate 10% among 1,600; AID 652268; in the data active = activation above about 1.3%
* = called active by the depositor; . = no result shown.

SMILES	Calb FLC	Efflux pump mplx	GalR3 antagonist	TAG inh	MC4R antag cAMP	MC4R ag barr	others
CCCCOC(=O)COc1cc(C)cc2oc(=O)c3c(c12)CCC3	2	0	-4	5	4	-2
COCCCn1c(N)c(C(=O)Nc2ccccc2)c2nc3ccccc3nc21	-3	0	-5	59*	4	-2	TAG conf=72*
CC12CCC(=O)C=C1CCC1C2CCC2(C)C(O)(C(=O)CO)CCC12O (centres undefined)	.	.	-4	-16	2	-2
COC(=O)C1=C(c2ccccc2)C[C@@H]2CC[C@H]1N2C(=O)NC1CCCCC1	-24	0	-2	-11	-1	1
CCCCCN1C(=O)c2cc(OC)ccc2[C@@]2(C(=O)OCC)Cc3cc(Cl)ccc3[C@@H]12	.	.	36*	.	.	.	GalR3 conf=52*;HEK-CNG parental=2.6*
CC12CCC3C(CC=C4CC(O)CCC43C)C1C/C(=C\c1cccc(F)c1)C2=O (centres undefined)	-1	0	-1	.	5	14*	MC4R barr ag=7;MOR DOR agonist=6
CCOC(=O)c1c(C)n(C(C)C)c2ccc(OC)cc12	1	0	-9	-2	10	-1
C[C@]12CC[C@@H](O)CC1=CCC1C2CC[C@]2(C)C(=O)[C@H](F)CC12 (some centres undefined)	.	0	-4	3	-1	0
COc1ccc(N=Nc2c(O)[nH]c(=S)[nH]c2=O)cc1	26	0	-9	4	-45	-4
CC1OC(OC2C=C3CCC4C(CCC5(C)C(c6ccc(=O)oc6)CCC45O)C3(C)CC2)C(O)C(OC2OC(CO)C(O)C(O)C2O)C1O (centres undefined)	.	.	14*	-5	13	37*	GalR3 conf=39*;HEK-CNG parental=4.1*
COC(=O)C1=C(c2ccc(OCc3ccccc3)cc2)C[C@@H]2CC[C@H]1N2C(=O)NCc1ccc(OC)c(OC)c1	.	0	1	53*	12	-1	TAG conf=29
C=CCN1Cc2ccccc2-n2nncc2C1	.	.	-5	.	.	.
Cc1nc2ccc(Cl)cc2c(=O)n1-c1ccccc1Cl	6	0	-9	.	10	-2
CCn1c(C)c(C(=O)O)c2cc(OC)ccc21	-4	0	13*	1	8	-1	GalR3 conf=5;HEK-CNG parental=0
Clc1cc(Cl)c(-c2cc(Cl)c(Cl)cc2Cl)cc1Cl	.	0	0	.	4	0
COc1cc2c(c(OC)c1OC)-c1ccc(O)cc1C(NC(C)=O)CC2 (centres undefined)	.	.	3	52*	-13	-2	TAG conf=58*
CCNc1nc(NC(C)(C)C)nc(SC)n1	.	0	2	-14	4	0
COC1=CC(=O)[C@]2(C=C1OC)OC[C@@H]1Oc3c(ccc4c3C=CC(C)(C)O4)C(=O)[C@@H]12	.	0	41*	.	.	.	GalR3 conf=98*;HEK-CNG parental=0
CCC(C)NC(=O)c1c(N)n(CCCOC)c2nc3ccccc3nc12 (centres undefined)	9	0	-6	.	3	2
CC(=O)OC12COC1CC(O)C1(C)C(=O)C(O)C3=C(C)C(O)CC(O)(C(OC(=O)c4ccccc4)C21)C3(C)C (centres undefined)	.	.	-5	65*	2	0	TAG conf=85*
O=c1[nH]cnc2nc(-c3ccc(N(CCCl)CCCl)cc3)[nH]c12	.	.	-4	-6	14	9.8*	MC4R barr ag=13*;MOR DOR agonist=19*
CCC(=NCCC(c1ccccc1)c1ccccc1)c1c(O)[nH]c(=O)[nH]c1=O	11	0	26*	.	-9	-1	GalR3 conf=38*;HEK-CNG parental=0
CC1=CC(=C2C(=O)NC(=S)NC2=O)C=C(C(F)(F)F)N1Cc1ccccc1	10	0	0	54*	-28	-2	TAG conf=28
COc1cccc(N=Nc2c(O)[nH]c(=S)[nH]c2=O)c1	24	0	-2	57*	-34	-3	TAG conf=47*
CC12CCC3C(CCC4(O)CC(O)CCC34C=O)C1(O)CCC2C1=CC(=O)OC1 (centres undefined)	.	.	18*	-5	8	21*	GalR3 conf=47*;HEK-CNG parental=4.2*
SMILES	Calb FLC	Efflux pump mplx	GalR3 antagonist	TAG inh	MC4R antag cAMP	MC4R ag barr	others
N#CC(C#N)=Cc1ccc(O)c(O)c1	.	0	-1	10	1	-1
O=C1CN=C(c2ccc(Cl)cc2)c2oc3ccccc3c2N1	-20	0	-1	10	-7	11*	MC4R barr ag=2;MOR DOR agonist=9
CCCCNS(=O)(=O)c1ccc(OCC(=O)N2CCN(Cc3ccc4c(c3)OCO4)CC2)cc1	-15	0	14*	-13	10	-3	GalR3 conf=17*;HEK-CNG parental=0
COc1ccc(C[C@@H]2c3cc(O)c(OC)cc3CCN2C)cc1O	-13	.	-4	68*	0	0	TAG conf=10
O=[N+]([O-])c1oc2ccc3ccccc3c2c1CCO	.	.	2	4	-4	-1
CCCCn1nnnc1C(c1cccs1)N1CCC2(CC1)C(=O)NCN2c1ccccc1 (centres undefined)	.	.	-4	.	.	.
CN1CCN(S(=O)(=O)c2cnc(Cl)c(Br)c2)CC1	1	-5	-5	.	7	-2
c1ccc2c(c1)CN(Cc1ccc3c(c1)OCO3)Cc1cnnn1-2	.	.	-8	3	7	-1
COc1ccc(CC2c3cc(OC)c(OC)cc3CCN2C)cc1OC (centres undefined)	3	0	-7	.	6	-1
CC(C)(C)c1cc(C=C(C#N)C#N)cc(C(C)(C)C)c1O	.	0	27*	-17	9	1	GalR3 conf=18*;HEK-CNG parental=15*
O=C1NC(=O)C2(CCCC2)C(=O)N1	.	.	-4	4	-1	-1
CCOC(=O)[C@]12Cc3cc(Cl)ccc3[C@H]1N(Cc1ccccc1)C(=O)c1cc(OC)ccc12	.	.	-8	.	.	.
C=CCOC(=O)COc1cc(C)cc2oc(=O)c3c(c12)CCC3	-18	0	-6	5	3	11*	MC4R barr ag=9.0*;MOR DOR agonist=5

Screening results as filed in PubChem BioAssay.
